# High-throughput results (PubChem BioAssay)
# hERG protect – hERG (human) protection from proarrhythmic block; 310,000 compounds, 0.51% hits; Q12809; activation (rescue from dofetilide block), less the hit threshold, % at 10 µM; AID 1511; CHO-hERG, FluxOR thallium flux, dofetilide IC70 present;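 active = activation above the mean of controls blocked by dofetilide plus 5 SD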;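 note: thallium influx through hERG after potassium depolarization seen as dye fluorescence rise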
# KCNQ1 act – potentiates or activates the human KCNQ1 potassium channel; B-score at 10 µM; CHO-K1 KCNQ1, thallium flux FluxOR fluorescence; stronger effect = higher value; P51787; 310,000 compounds, 0.35% hits;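 active = fluorescence ratio B-score, a plate-corrected score, at least three library SD, with initial intensity B-score within 5 SD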
#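 Schedule – 37 °C overnight plating, 90-min dark dye load, 20-min compound pretreatment · System – stable KCNQ1 CHO-K1 line · Probe or stimulus – thallium- and potassium-containing depolarizing buffer · Measured by – kinetic FluxOR fluorescence, 10 s baseline plus 110 s post-stimulus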
# KCNQ1 inh – blocks the human KCNQ1 potassium channel. P51787. CHO-K1 KCNQ1, FluxOR thallium flux fluorescence; stronger effect = higher value. B-score at 10 µM. 310,000 compounds, 1.3% hits;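 active = compounds whose thallium flux B-score, printed positive for inhibition, exceeds three library SD while starting fluorescence stays within three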;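 note: channel opened by potassium depolarization with thallium stimulus after 20 min compound exposure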
# KCNK3 inh – human KCNK3 channel inhibition, primary screen; 340,000 compounds, 0.84% hits; CHO-KCNK3 thallium flux, FluxOR fluorescence; stronger effect = lower value; B-score at 10 µM;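 active = B-score under library mean minus 4 SD, starting fluorescence ratio at most library mean plus 5 SD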;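 note: more negative B-score means stronger inhibition of thallium flux through KCNK3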
# Target sequence (O14649 whole entry, looked up): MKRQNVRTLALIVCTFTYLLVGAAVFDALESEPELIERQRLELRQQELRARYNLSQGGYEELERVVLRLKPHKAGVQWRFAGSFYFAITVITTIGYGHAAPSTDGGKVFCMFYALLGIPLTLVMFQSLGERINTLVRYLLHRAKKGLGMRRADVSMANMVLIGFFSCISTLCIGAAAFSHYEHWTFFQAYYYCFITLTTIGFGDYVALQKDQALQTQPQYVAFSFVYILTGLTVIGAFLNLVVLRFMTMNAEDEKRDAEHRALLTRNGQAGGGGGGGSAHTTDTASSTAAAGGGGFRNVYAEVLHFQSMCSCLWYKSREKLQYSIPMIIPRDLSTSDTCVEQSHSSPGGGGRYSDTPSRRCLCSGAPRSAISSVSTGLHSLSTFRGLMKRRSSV
# KCNK9 block – inhibitors of human KCNK9 two-pore domain potassium channel. HEK293 KCNK9, FluxOR thallium flux fluorescence; stronger effect = lower value. AID 488922. 310,000 compounds, 1.2% hits. B-score at 10 µM. Q9NPC2;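 active = ratio B-score over 3 SD below the library mean, with starting fluorescence within 5 SD of its mean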;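 note: negative B-score means less thallium flux so channel inhibition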
# Kir21 block – inhibitors of mouse Kir2.1 inward-rectifier potassium channel. P35561. HEK293-Kir2.1, FluxOR thallium flux fluorescence; stronger effect = lower value. B-score at 10 µM. 310,000 compounds, 0.85% hits. AID 1672;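 active = fluorescence ratio B-score at or below minus 3 SD of library scores, with starting-brightness B-score within 2 SD, cut at about -4.2 in these data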;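 note: channel flux triggered by added potassium and thallium sulfate stimulus; B-score of peak minus minimum fluorescence over baseline after thallium stimulus; more negative B-score means stronger Kir2.1 block with less thallium influx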
# * = called active by the depositor; i = inactive; x = not tested or not shown. Most compounds without a hit are left out; they make up all but 3.7% or so of the library.
SMILES,hERG protect,KCNQ1 act,KCNQ1 inh,KCNK3 inh,KCNK9 block,Kir21 block
O=C(COc1ccc(Cl)cc1)NNC(=O)C(=O)NC1CCCCC1,15.1*,11*,i,i,i,0.22
Cc1ccc(C(C(=O)NC(C)(C)C)N(Cc2cccnc2)C(=O)C(=O)NC2CCCCC2)o1 (configuration not stated),32.8*,i,i,i,i,-0.66
NC(=O)C1=C[C@@H](c2ccc(C(F)(F)F)cc2)C[C@@H](OCCCCO)O1,-6.2,i,i,i,i,-0.38
OC1(c2ccc(Cl)cc2)CN(c2ccccc2)C2=[N+]1CCS2 (configuration not stated),-14.1,i,6*,i,i,-0.97
Cc1onc(-c2ccccc2)c1C(=O)NNC(=S)NC(=O)c1ccc(Cl)cc1Cl,-4.5,20*,i,i,i,-0.41
Cc1ccc(NC(=O)CN(C)C(=O)CSc2nc3ccccc3c(=O)n2Cc2ccco2)cc1,-9.4,i,i,i,i,0.86
CN1CCN(CC(O)(c2ccc(Cl)cc2)c2ccc(Cl)cc2)CC1,-17.1,i,i,i,i,-8.84*
COC(=O)c1ccc(N2CCCCC2)c(NS(=O)(=O)c2ccc(C)cc2)c1,-5.8,i,i,i,i,-2.2
COc1ccc(N2C(=O)CSC23C(=O)N2CCCc4cccc3c42)cc1 (configuration not stated),-11.9,i,i,i,i,-2.69
Cc1ccc(NCC(=O)N/N=C\c2ccc[nH]2)cc1,-5.1,i,i,i,i,-0.01
Brc1ccccc1OCCOCCOc1cccc2cccnc12,-0.8,i,i,i,i,-4.55*
O=C1CSC(=S)N1/N=C/c1cc(Br)ccc1O,7.1*,i,i,x,i,0.38
O=C(NC1C2CC3CC(C2)CC1C3)C1CCCCC1 (configuration not stated),-7.0,i,i,i,i,0.16
COc1cccc(N(C(=O)c2snc(C(N)=O)c2N)C(C(=O)NCC2CCCO2)c2ccc3ncccc3c2)c1 (configuration not stated),-7.8,i,i,i,i,0.63
COc1ccc(Cl)cc1NC(=O)NCC1CCN(Cc2cc(C)ccc2C)CC1,-15.2,i,i,i,i,-0.55
O=C(Oc1ccc(=O)n(-c2ccccc2)n1)c1ccccc1,-6.8,i,i,i,i,-7.39*
Cc1cccc(C(=O)Nc2ccc(C(=O)N3CCCCC3C)cc2)c1 (configuration not stated),-9.1,i,i,i,-7.62*,0.54
CCc1ccc(-c2cc(C)no2)cc1S(=O)(=O)N1CCN(c2cccc(C)c2C)CC1,-10.1,i,i,i,i,0
COc1ccc(C[C@H]2CN3C(=NC[C@H]3Cc3ccccc3)N2CCNC(=O)CCC2CCCCC2)cc1,-19.1,i,i,i,i,-6.11*
Cc1cccc(CN2CCC(C(=O)Nc3cccc(-c4cccc(F)c4)c3)CC2)n1,-20.0,i,i,i,i,-5.07*
CCOC(=O)c1cc(CC)sc1NC(=O)COC,-5.9,i,i,i,i,-0.71
COc1ccc(-n2c(C)cc(C(=O)CCl)c2C)cc1,-18.9,8*,i,i,i,-1.32
CN(CC1CCN(CCc2cccc(C(F)(F)F)c2)CC1)C(=O)c1ccccc1,-11.8,i,i,i,i,0.38
C/C(=N/NC(=O)CNC(=O)c1ccccn1)c1cccc([N+](=O)[O-])c1,-1.2,i,i,i,i,-0.6
CCCn1c(=N)n(CC(O)c2ccco2)c2ccccc21 (configuration not stated),0.7,i,i,i,i,-0.17
SMILES,hERG protect,KCNQ1 act,KCNQ1 inh,KCNK3 inh,KCNK9 block,Kir21 block
CCN(CC)S(=O)(=O)c1ccc(N2CCCC2)c(NC(=O)Cc2cc(OC)c(OC)c(OC)c2)c1,-5.8,i,i,i,i,1.09
CCOC(=O)c1c(C)[nH]c(C)c1C(=O)COC(=O)c1cccnc1Cl,x,x,x,i,x,x
N#Cc1ccsc1NC(=O)C1CCCN1S(=O)(=O)c1cccs1 (configuration not stated),-8.9,i,i,i,i,1.04
CCOc1ncccc1C(=O)N=C1SCCN1C(=O)c1cccnc1OCC,-15.7,i,i,i,i,0.25
Cc1ccc(COc2ccc(CNCCCN3CCCCCC3=O)cc2)cc1,-14.4,i,i,i,i,-5.07*
c1ccc(CCCNc2ncnc3nc[nH]c23)cc1,6.0*,i,i,i,i,1.4
CC(=O)Nc1ccc(OC(=O)c2ccc(Br)c([N+](=O)[O-])c2)cc1,-25.1,i,7*,i,i,0.93
C=CCc1ccc(OCCCCN2CC(C)OC(C)C2)c(OC)c1 (configuration not stated),4.9*,i,i,i,i,-0.78
O=c1cc(O)sc2ccccc12,-5.6,i,i,i,i,-1.21
Cc1ccc(CN2CCSc3ccc(C(=O)NCc4ccco4)cc32)cc1,-9.9,i,i,i,-7.1*,-1.56
Cc1ccc(C)c(S(=O)(=O)Nc2ccc(O)c3ccccc23)c1,-9.6,i,i,i,i,0.38
COc1ccc(-c2noc(N3CCC(C(=O)NCCCN4CC(C)CC(C)C4)CC3)n2)cc1 (configuration not stated),-7.2,i,i,i,i,-2.78
CCn1c(SCC(=O)Nc2ccc3c(c2)OCO3)nc2c(c1=O)SC(C)C2 (configuration not stated),-15.4,i,i,i,i,-0.07
CC(C)C(NC(=O)c1ccco1)C(=O)NCc1ccc(C(=O)O)cc1 (configuration not stated),-7.8,i,i,i,i,0.97
CCOC(=O)C1=NNC2(c3ccc(C)cc3)C(=O)N(c3ccccc3)C(=O)C12 (configuration not stated),-5.9,i,i,i,i,0.92
Oc1c(Br)cc(Br)cc1C=NCc1ccc(F)cc1,0.5,12*,i,i,i,1.08
O=C(OCC(=O)c1c[nH]c2ccccc12)c1cc2ccccc2cc1O,1.6,i,i,i,i,-0.86
Cc1ccc(C[n+]2cccc(-c3ccccc3)c2)c(C)c1,-12.7,i,i,i,i,-4.28*
Cc1ccc(S(=O)(=O)N2CCc3ccccc3C2)cc1C,-3.8,i,i,i,i,-0.18
